Measured values from ChEMBL document CHEMBL3734675, “Synthesis, antimycobacterial and antibacterial activity of fluoroquinolone derivatives containing an 3-alkoxyimino-4-(cyclopropylanimo)methylpyrrolidine moiety” (2015).
Converted amounts (≈) assume the structure as drawn.

Tests used:
Format in all cases: functional
Staphylococcus aureus [1] = assay: Antibacterial activity against Staphylococcus aureus CMCC 26003 after 18 to 24 hrs by two-fold serial dilution method
In short: (§1)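 Twofold serial dilution in agar media against Gram-positive and Gram-negative strains. Plates incubated at 35 °C for 18–24 h. MIC read as the lowest compound concentration giving complete inhibition of bacterial growth.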

[2] = system: Staphylococcus epidermidis; assay: Antibacterial activity against methicillin-resistant Staphylococcus epidermidis 14-37 after 18 to 24 hrs by two-fold serial dilution method
In short: (§2)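 Agar media, standard twofold serial dilution. MIC is the lowest concentration giving complete inhibition of bacterial growth after incubation at 35 °C for 18–24 h. Ciprofloxacin and levofloxacin were run as comparators.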

Staphylococcus aureus [3] = assay: Antibacterial activity against methicillin-resistant Staphylococcus aureus 14-5 after 18 to 24 hrs by two-fold serial dilution method; in short: as §2
Klebsiella pneumoniae [4] = assay: Antibacterial activity against extended-spectrum beta-lactamase producing Klebsiella pneumoniae 14-18 after 18 to 24 hrs by two-fold serial dilution method; in short: as §1
Klebsiella pneumoniae [5] = assay: Antibacterial activity against Klebsiella pneumoniae 14-4 after 18 to 24 hrs by two-fold serial dilution method; in short: as §1
Escherichia coli [6] = assay: Antibacterial activity against Escherichia coli 14-2 after 18 to 24 hrs by two-fold serial dilution method; in short: as §1
Enterococcus faecium [7] = assay: Antibacterial activity against Enterococcus faecium 14-2 after 18 to 24 hrs by two-fold serial dilution method; in short: as §1
Klebsiella pneumoniae [8] = assay: Antibacterial activity against extended-spectrum beta-lactamase producing Klebsiella pneumoniae 14-19 after 18 to 24 hrs by two-fold serial dilution method; in short: as §1
Pseudomonas aeruginosa [9] = assay: Antibacterial activity against Pseudomonas aeruginosa ATCC 27853 after 18 to 24 hrs by two-fold serial dilution method; in short: as §1
Pseudomonas aeruginosa [10] = assay: Antibacterial activity against Pseudomonas aeruginosa 14-14 after 18 to 24 hrs by two-fold serial dilution method; in short: as §1
Escherichia coli [11] = assay: Antibacterial activity against Escherichia coli 14-1 after 18 to 24 hrs by two-fold serial dilution method; in short: as §1
Klebsiella pneumoniae [12] = assay: Antibacterial activity against Klebsiella pneumoniae 14-1 after 18 to 24 hrs by two-fold serial dilution method; in short: as §1
Escherichia coli [13] = assay: Antibacterial activity against Escherichia coli ATCC 25922 after 18 to 24 hrs by two-fold serial dilution method; in short: as §1
Klebsiella pneumoniae [14] = assay: Antibacterial activity against extended-spectrum beta-lactamase producing Klebsiella pneumoniae 14-17 after 18 to 24 hrs by two-fold serial dilution method; in short: as §1
Streptococcus pneumoniae = assay: Antibacterial activity against methicillin-resistant Streptococcus pneumoniae ATCC 19615 after 18 to 24 hrs by two-fold serial dilution method; in short: as §2
[15] = system: Staphylococcus epidermidis; assay: Antibacterial activity against methicillin-sensitive Staphylococcus epidermidis 14-2 after 18 to 24 hrs by two-fold serial dilution method; in short: as §1
Escherichia coli [16] = assay: Antibacterial activity against extended-spectrum beta-lactamase producing Escherichia coli 14-2 after 18 to 24 hrs by two-fold serial dilution method; in short: as §1
Staphylococcus aureus [17] = assay: Antibacterial activity against methicillin-sensitive Staphylococcus aureus 14-4 after 18 to 24 hrs by two-fold serial dilution method; in short: as §1
Staphylococcus aureus [18] = assay: Antibacterial activity against methicillin-sensitive Staphylococcus aureus 14-1 after 18 to 24 hrs by two-fold serial dilution method; in short: as §1
Klebsiella pneumoniae [19] = assay: Antibacterial activity against Klebsiella pneumoniae 14-3 after 18 to 24 hrs by two-fold serial dilution method; in short: as §1
Pseudomonas aeruginosa [20] = assay: Antibacterial activity against Pseudomonas aeruginosa 14-16 after 18 to 24 hrs by two-fold serial dilution method; in short: as §1
Enterococcus faecium [21] = assay: Antibacterial activity against Enterococcus faecium 14-6 after 18 to 24 hrs by two-fold serial dilution method; in short: as §1
Staphylococcus aureus [22] = assay: Antibacterial activity against methicillin-resistant Staphylococcus aureus 14-4 after 18 to 24 hrs by two-fold serial dilution method; in short: as §2
Enterococcus faecalis [23] = assay: Antibacterial activity against Enterococcus faecalis 14-1 after 18 to 24 hrs by two-fold serial dilution method; in short: as §1
Pseudomonas aeruginosa [24] = assay: Antibacterial activity against Pseudomonas aeruginosa 14-15 after 18 to 24 hrs by two-fold serial dilution method; in short: as §1
Staphylococcus aureus [25] = assay: Antibacterial activity against methicillin-sensitive Staphylococcus aureus 14-3 after 18 to 24 hrs by two-fold serial dilution method; in short: as §1
[26] = system: Staphylococcus epidermidis; assay: Antibacterial activity against methicillin-resistant Staphylococcus epidermidis 14-39 after 18 to 24 hrs by two-fold serial dilution method; in short: as §2
Klebsiella pneumoniae [27] = assay: Antibacterial activity against Klebsiella pneumoniae 14-2 after 18 to 24 hrs by two-fold serial dilution method; in short: as §1
Enterococcus faecium [28] = assay: Antibacterial activity against Enterococcus faecium 14-5 after 18 to 24 hrs by two-fold serial dilution method; in short: as §1
[29] = system: Staphylococcus epidermidis; assay: Antibacterial activity against methicillin-resistant Staphylococcus epidermidis 14-22 after 18 to 24 hrs by two-fold serial dilution method; in short: as §2
[30] = system: Staphylococcus epidermidis; assay: Antibacterial activity against methicillin-resistant Staphylococcus epidermidis 14-21 after 18 to 24 hrs by two-fold serial dilution method; in short: as §2
Escherichia coli [31] = assay: Antibacterial activity against extended-spectrum beta-lactamase producing Escherichia coli 14-1 after 18 to 24 hrs by two-fold serial dilution method; in short: as §1
Enterococcus faecalis [32] = assay: Antibacterial activity against Enterococcus faecalis 14-2 after 18 to 24 hrs by two-fold serial dilution method; in short: as §1
Pseudomonas aeruginosa [33] = assay: Antibacterial activity against Pseudomonas aeruginosa 14-9 after 18 to 24 hrs by two-fold serial dilution method; in short: as §1

Structure (SMILES)	MIC (Staphylococcus aureus [1])	MIC [2]	MIC (Staphylococcus aureus [3])	MIC (Klebsiella pneumoniae [4])	MIC (Klebsiella pneumoniae [5])	MIC (Escherichia coli [6])	MIC (Enterococcus faecium [7])	MIC (Klebsiella pneumoniae [8])	MIC (Pseudomonas aeruginosa [9])	MIC (Pseudomonas aeruginosa [10])	MIC (Escherichia coli [11])	MIC (Klebsiella pneumoniae [12])	MIC (Escherichia coli [13])	MIC (Klebsiella pneumoniae [14])	MIC (Streptococcus pneumoniae)	MIC [15]	MIC (Escherichia coli [16])	MIC (Staphylococcus aureus [17])	MIC (Staphylococcus aureus [18])	MIC (Klebsiella pneumoniae [19])	also measured
CO/N=C1/CN(c2nc3c(cc2F)c(=O)c(C(=O)O)cn3C2CC2)CC1(C)CNC1CC1 (stereo not drawn)	< 8 ng/mL	4 µg/mL (≈ 9.02 µM)	4 µg/mL (≈ 9.02 µM)	64 µg/mL (≈ 144 µM)	> 128 µg/mL	> 128 µg/mL	4 µg/mL (≈ 9.02 µM)	64 µg/mL (≈ 144 µM)	32 µg/mL (≈ 72.2 µM)	64 µg/mL (≈ 144 µM)	> 128 µg/mL	64 µg/mL (≈ 144 µM)	0.5 µg/mL (≈ 1.13 µM)	64 µg/mL (≈ 144 µM)	0.25 µg/mL (≈ 0.564 µM)	16 µg/mL (≈ 36.1 µM)	> 128 µg/mL	0.5 µg/mL (≈ 1.13 µM)	0.5 µg/mL (≈ 1.13 µM)	> 128 µg/mL	MIC (Pseudomonas aeruginosa [20]): 64 µg/mL (≈ 144 µM); MIC (Enterococcus faecium [21]): 2 µg/mL (≈ 4.51 µM); MIC (Staphylococcus aureus [22]): 4 µg/mL (≈ 9.02 µM); MIC (Enterococcus faecalis [23]): 16 µg/mL (≈ 36.1 µM); MIC (Pseudomonas aeruginosa [24]): 64 µg/mL (≈ 144 µM); MIC (Staphylococcus aureus [25]): 0.25 µg/mL (≈ 0.564 µM); MIC [26]: 2 µg/mL (≈ 4.51 µM); MIC (Klebsiella pneumoniae [27]): 128 µg/mL (≈ 289 µM); MIC (Enterococcus faecium [28]): 4 µg/mL (≈ 9.02 µM); MIC [29]: 2 µg/mL (≈ 4.51 µM); MIC [30]: 4 µg/mL (≈ 9.02 µM); MIC (Escherichia coli [31]): 32 µg/mL (≈ 72.2 µM); MIC (Enterococcus faecalis [32]): 0.5 µg/mL (≈ 1.13 µM); MIC (Pseudomonas aeruginosa [33]): 16 µg/mL (≈ 36.1 µM)
CCO/N=C1/CN(c2nc3c(cc2F)c(=O)c(C(=O)O)cn3C2CC2)CC1CNC1CC1 (stereo not drawn)	< 8 ng/mL	32 µg/mL (≈ 72.2 µM)	8 µg/mL (≈ 18 µM)	8 µg/mL (≈ 18 µM)	128 µg/mL (≈ 289 µM)	128 µg/mL (≈ 289 µM)	32 µg/mL (≈ 72.2 µM)	8 µg/mL (≈ 18 µM)	8 µg/mL (≈ 18 µM)	32 µg/mL (≈ 72.2 µM)	128 µg/mL (≈ 289 µM)	32 µg/mL (≈ 72.2 µM)	2 µg/mL (≈ 4.51 µM)	8 µg/mL (≈ 18 µM)	2 µg/mL (≈ 4.51 µM)	128 µg/mL (≈ 289 µM)	128 µg/mL (≈ 289 µM)	8 µg/mL (≈ 18 µM)	8 µg/mL (≈ 18 µM)	128 µg/mL (≈ 289 µM)	MIC (Pseudomonas aeruginosa [20]): 16 µg/mL (≈ 36.1 µM); MIC (Enterococcus faecium [21]): 8 µg/mL (≈ 18 µM); MIC (Staphylococcus aureus [22]): 128 µg/mL (≈ 289 µM); MIC (Enterococcus faecalis [23]): 64 µg/mL (≈ 144 µM); MIC (Pseudomonas aeruginosa [24]): 32 µg/mL (≈ 72.2 µM); MIC (Staphylococcus aureus [25]): 8 µg/mL (≈ 18 µM); MIC [26]: 16 µg/mL (≈ 36.1 µM); MIC (Klebsiella pneumoniae [27]): 32 µg/mL (≈ 72.2 µM); MIC (Enterococcus faecium [28]): 16 µg/mL (≈ 36.1 µM); MIC [29]: 16 µg/mL (≈ 36.1 µM); MIC [30]: 16 µg/mL (≈ 36.1 µM); MIC (Escherichia coli [31]): 8 µg/mL (≈ 18 µM); MIC (Enterococcus faecalis [32]): 0.125 µg/mL (≈ 0.282 µM); MIC (Pseudomonas aeruginosa [33]): 8 µg/mL (≈ 18 µM)
